Assay results taken from ChEMBL document CHEMBL1141557, “An expeditious one-pot synthesis of 1,6-dideoxy-N-alkylated nojirimycin derivatives and their inhibitory effects on the secretion of IFN-gamma and IL-4” (Bioorg Med Chem, 2008).
Activity calls are given as the source filed them. No cut-off for these calls is given here.

Key:
[1] = Inhibition of alpha-L-fucosidase
Method in brief: (§1)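 Enzyme added to substrate (0.4–5 mM) in 25 mM phosphate and nitrate buffer, with or without iminosugar at various concentrations. Substrates were p-nitrophenyl glycosides; β-galactosidase used o-nitrophenyl β-galactoside.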

[2] = Inhibition of beta glucosidase; method in brief: as §1
[3] = system: Splenocyte; assay: Inhibition of IFN-gamma secretion in BALB/c mouse splenocytes at 60 uM after 72 hrs by ELISA; assay type: functional
Method in brief: (§2)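 Splenocytes from BALB/c mouse spleens, red cells lysed with Tris–NH4Cl pH 7.2, in RPMI-1640 with 10% newborn calf serum; 5 × 10^5 cells per well. Cells pretreated 4 h with 10 µg/mL concanavalin A (type IV), then given compound and held 72 h at 37 °C, 5% CO2. IFN-γ or IL-4 in the supernatant measured by mouse cytokine ELISA, quantified from a standard curve (15.63–500 pg/mL).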

[4] = Inhibition of beta galactosidase; method in brief: as §1
[5] = Inhibition of alpha galactosidase; method in brief: as §1
[6] = system: Splenocyte; assay: Inhibition of IL4-secretion in BALB/c mouse splenocytes at 60 uM after 72 hrs by ELISA; assay type: functional; method in brief: as §2
[7] = Inhibition of alpha mannosidase; method in brief: as §1
[8] = target: T1, Beta-mannosidase (Homo sapiens) (UniProt O00462); assay: Inhibition of beta-mannosidase; method in brief: as §1
T1 sequence (whole entry): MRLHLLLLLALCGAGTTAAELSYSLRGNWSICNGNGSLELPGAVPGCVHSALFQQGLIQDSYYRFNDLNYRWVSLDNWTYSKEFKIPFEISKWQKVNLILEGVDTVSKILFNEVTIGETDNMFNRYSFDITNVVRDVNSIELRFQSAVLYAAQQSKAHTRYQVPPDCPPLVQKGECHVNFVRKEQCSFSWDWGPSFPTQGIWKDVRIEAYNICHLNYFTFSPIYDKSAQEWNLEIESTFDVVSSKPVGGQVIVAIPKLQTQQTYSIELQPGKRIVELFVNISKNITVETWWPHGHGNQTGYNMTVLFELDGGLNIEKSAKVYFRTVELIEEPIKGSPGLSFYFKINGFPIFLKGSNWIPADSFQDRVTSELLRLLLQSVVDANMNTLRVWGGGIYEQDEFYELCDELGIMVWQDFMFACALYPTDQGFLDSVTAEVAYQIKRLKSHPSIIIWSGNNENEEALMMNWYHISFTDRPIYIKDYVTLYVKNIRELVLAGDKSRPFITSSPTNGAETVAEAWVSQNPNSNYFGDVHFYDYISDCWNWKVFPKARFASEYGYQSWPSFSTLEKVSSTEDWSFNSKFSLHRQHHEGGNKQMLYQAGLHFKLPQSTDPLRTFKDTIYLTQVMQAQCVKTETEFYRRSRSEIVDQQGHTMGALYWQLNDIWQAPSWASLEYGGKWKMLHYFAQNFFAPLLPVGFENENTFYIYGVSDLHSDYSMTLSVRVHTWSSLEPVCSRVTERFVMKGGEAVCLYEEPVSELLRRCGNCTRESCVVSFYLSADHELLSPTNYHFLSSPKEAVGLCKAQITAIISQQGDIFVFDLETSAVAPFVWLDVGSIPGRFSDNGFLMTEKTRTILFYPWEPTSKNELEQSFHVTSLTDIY

[9] = Inhibition of alpha glucosidase; method in brief: as §1
[10] = Inhibition of concanavalin A-induced BALB/c mouse splenocyte proliferation at 30 uM by MTT assay; assay type: functional
Method in brief: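 Mouse splenocytes stimulated with concanavalin A; proliferation read by MTT assay as the mitochondrial dehydrogenase activity of surviving cells, with compound at 30 µM.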

Row | Structure (SMILES) | Activity [1] | Activity [2] | inhibition at 60 µM [3] [%] | Activity [4] | Activity [5] | inhibition at 60 µM [6] [%] | Activity [7] | Activity [8] | IC50 [2] [µM] | Activity [9] | inhibition at 30 µM [10] [%] | IC50 [1] [µM] | IC50 [9] [µM] | IC50 [5] [µM] | IC50 [7] [µM]
1 | C[C@@H]1[C@@H](O)[C@H](O)[C@@H](O)CN1CCN | inactive | inactive | 41 | inactive | inactive | 64 | inactive | inactive |  |  |  |  |  |  | 
2 | C[C@@H]1[C@@H](O)[C@H](O)[C@@H](O)CN1CCO |  |  | 29 | inactive | inactive | 57 | inactive | inactive | 34 | inactive |  |  |  |  | 
3 | COCCN1C[C@H](O)[C@@H](O)[C@H](O)[C@H]1C |  | inactive | 16 | inactive | inactive | 58.8 | inactive | inactive |  | inactive |  |  |  |  | 
4 | CC(=O)NCCN1C[C@H](O)[C@@H](O)[C@H](O)[C@H]1C | inactive |  | 9 |  | inactive | 59.7 | inactive | inactive | > 2000 |  |  |  |  |  | 
5 | C[C@@H]1[C@@H](O)[C@H](O)[C@@H](O)CN1C1CCCCC1 |  | inactive | 9.1 | inactive | inactive | 57 | inactive | inactive |  |  |  |  |  |  | 
6 | OC[C@H]1NC[C@H](O)[C@@H](O)[C@@H]1O [DUVOGLUSTAT] |  |  |  |  |  |  |  |  |  |  | 15.6 |  |  |  | 
7 | CCCCN1C[C@H](O)[C@@H](O)[C@H](O)[C@H]1C |  |  | 55.5 |  |  | 44 |  | inactive | 540 |  |  | 3000 | 77 | 234 | 2000
8 | CCCCCCCCCCN1C[C@H](O)[C@@H](O)[C@H](O)[C@H]1C | inactive |  | 61 | inactive | inactive | 90 |  | inactive |  | inactive | 48.3 |  |  |  | 
9 | C[C@H]1NC[C@H](O)[C@@H](O)[C@@H]1O |  | inactive | 9 | inactive | inactive | 58 | inactive | inactive |  |  |  |  |  |  | 
